Converted amounts (≈) assume the structure as drawn.
How the values were obtained:
[1] = Selectivity index, ratio of NI50 for human HepG2/C3A cells to MIC50 for Mycobacterium tuberculosis H37Rv ATCC 27294; assay type: functional
[2] = Cytotoxicity against human HepG2/C3A cells assessed as cell viability at 180 uM after 24 hrs by neutral red uptake assay relative to control; assay type: cell-based; conditions: read-out: Activity
Procedure, shortened: (§1)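 C3A cells grown in DMEM + 10% FCS, 40 000 cells/well, recovered overnight at 37 °C, 5% CO2. Exposed 24 h to serial dilutions in DMEM + 10% FCS from 18 mM DMSO stocks, DMSO limited to 1%. Neutral red added for 3 h, cells washed, dye extracted with ethanol/acetic acid (50%/1%), OD read at 540 nm with 620 nm reference. Viability expressed as % of untreated cells.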

[3] = tested on: Mycobacterium tuberculosis; assay: Antimycobacterial activity against Mycobacterium tuberculosis H37Rv ATCC 27294 assessed as growth inhibition at 0.1 uM after 6 days by luciferase reporter gene assay relative to control; assay type: functional; conditions: H37Rv ATCC 27294, 144 h, read-out: GI
Procedure, shortened: (§2)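 Luminescent M. tb H37Rv (hsp60-driven luciferase) in 7H9 + 10% FCS was seeded at 50 000 RLU/mL. Compounds were tested at 10, 1 and 0.1 µM from 10 mM DMSO stocks. After 6 days, luminescence was read with 1% n-decanal. Growth inhibition (%) was expressed against untreated culture, with triplicates.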

[4] = tested on: Mycobacterium avium subsp. paratuberculosis; assay: Antimycobacterial activity against Mycobacterium avium subsp. paratuberculosis ATCC 19698 assessed as growth inhibition after 6 days by luciferase reporter gene assay; assay type: functional; conditions: ATCC 19698, 144 h
Procedure, shortened: (§3)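 Mycobacteria carrying the pSMT1 luciferase reporter plasmid. Compounds came from 10 mM DMSO stocks and were serially diluted in 7H9 + 10% FCS. Thawed bacteria were filtered, recovered 1 h at 37 °C, then added at 50 000 RLU/mL. After 6 days of culture, light was read for 10 s after adding 1% n-decanal. Triplicates were run, and MIC50 was the concentration giving 50% growth inhibition.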

[5] = tested on: Mycobacterium tuberculosis; assay: Antimycobacterial activity against Mycobacterium tuberculosis H37Rv ATCC 27294 assessed as growth inhibition after 6 days by luciferase reporter gene assay; assay type: functional; conditions: H37Rv ATCC 27294, 144 h; procedure, shortened: as §3
[6] = Antimycobacterial activity against Mycobacterium avium subsp. avium ATCC 15769 assessed as growth inhibition after 6 days by luciferase reporter gene assay; assay type: functional; conditions: ATCC 15769, 144 h; procedure, shortened: as §3
[7] = tested on: Mycobacterium tuberculosis; assay: Antimycobacterial activity against Mycobacterium tuberculosis H37Rv infected in mouse J774.A1 cells at 1 MOI assessed as intracellular bacterial growth inhibition at 1 uM after 1 hr by luciferase reporter gene assay relative to control; assay type: functional; conditions: J774.A1, 1 h, read-out: GI
[8] = tested on: Mycobacterium tuberculosis; assay: Antimycobacterial activity against Mycobacterium tuberculosis H37Rv infected in mouse J774.A1 cells at 1 MOI assessed as intracellular bacterial growth inhibition at 0.1 uM after 1 hr by luciferase reporter gene assay relative to control; assay type: functional; conditions: J774.A1, 1 h, read-out: GI
Salmonella typhimurium [9] = assay: Toxicity in recombinant Salmonella typhimurium TA104 expressing luxabcd genes under transcriptional control of constitutive pr1 promoter assessed as concentration required to reduce cell viability measured every 5 mins for 4 hrs by vitotox assay in absence of S9 fraction; assay type: organism-based; conditions: salmonella enterica subsp. enterica serovar typhimurium
Procedure, shortened: (§4)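 Cytox strain TA104 pr1 (constitutive promoter driving lux), run alongside the genox strain. Grown in poor LB at 36 °C for 16 h, diluted 125-fold and shaken 1 h, then diluted 10-fold, with or without aroclor-rat S9. Luminescence read at 30 °C every 5 min over 4 h; a drop in light signal indicates reduced viability. Top concentration 10 µM.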

[10] = Toxicity in recombinant Salmonella typhimurium TA104 expressing luxabcd genes under transcriptional control of constitutive pr1 promoter assessed as concentration required to reduce cell viability measured every 5 mins for 4 hrs by vitotox assay in presence of S9 fraction; assay type: organism-based; conditions: salmonella enterica subsp. enterica serovar typhimurium; read-out: Activity; procedure, shortened: as §4
[11] = tested on: Mycobacterium tuberculosis; assay: Antimycobacterial activity against Mycobacterium tuberculosis H37Rv ATCC 27294 assessed as growth inhibition at 10 uM after 6 days by luciferase reporter gene assay relative to control; assay type: functional; conditions: H37Rv ATCC 27294, 144 h, read-out: GI; procedure, shortened: as §2
Salmonella typhimurium [12] = assay: Genotoxicity in recombinant Salmonella typhimurium TA104 expressing Vibrio fisheri luxabcd genes under transcriptional control of recN2-4 promoter assessed as concentration required to cause DNA damage measured every 5 mins for 4 hrs by vitotox assay in absence of S9 fraction; assay type: toxicity, organism-based; conditions: salmonella enterica subsp. enterica serovar typhimurium
Procedure, shortened: (§5)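 VITOTOX genox strain TA104 recN2-4 (recN promoter driving lux). Grown 16 h at 36 °C in poor LB, diluted 125-fold and shaken 1 h, then diluted 10-fold; rat aroclor S9 added for +S9 runs. Incubated at 30 °C with light read every 5 min for 4 h. Signal/noise = exposed over unexposed light. Highest concentration tested 10 µM.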

Salmonella typhimurium [13] = assay: Genotoxicity in recombinant Salmonella typhimurium TA104 expressing Vibrio fisheri luxabcd genes under transcriptional control of recN2-4 promoter assessed as concentration required to cause DNA damage measured every 5 mins for 4 hrs by vitotox assay in presence of S9 fraction; assay type: toxicity, organism-based; conditions: salmonella enterica subsp. enterica serovar typhimurium, s9, 4 h; procedure, shortened: as §5
Mycobacterium ulcerans = assay: Antimycobacterial activity against Mycobacterium ulcerans 1615 assessed as growth inhibition after 6 days by luciferase reporter gene assay; assay type: functional; conditions: Mycobacterium ulcerans, 1615, 144 h
Procedure, shortened: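 M. ulcerans 1615 carrying pSMT1 luciferase reporter plasmid, stock grown as surface pellicle on Sauton medium, cultured at 32 °C. Serial compound dilutions in 7H9 + 10% FCS from 10 mM DMSO stocks, tested in triplicate. Filtered bacteria added at 50 000 RLU/mL. After 6 days, wells collected and washed with PBS, 1% n-decanal in ethanol added, light read over 10 s. MIC50 = concentration giving 50% inhibition versus untreated.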

[14] = Cytotoxicity against human HepG2/C3A cells assessed as cell viability at 60 uM after 24 hrs by neutral red uptake assay relative to control; assay type: cell-based; conditions: read-out: Activity; procedure, shortened: as §1
[15] = tested on: Mycobacterium tuberculosis; assay: Antimycobacterial activity against Mycobacterium tuberculosis H37Rv infected in mouse J774.A1 cells at 1 MOI assessed as intracellular bacterial growth inhibition at 10 uM after 1 hr by luciferase reporter gene assay relative to control; assay type: functional; conditions: J774.A1, 1 h, read-out: GI
[16] = Cytotoxicity against human HepG2/C3A cells assessed as cell viability at 120 uM after 24 hrs by neutral red uptake assay relative to control; assay type: cell-based; conditions: read-out: Activity; procedure, shortened: as §1
[17] = tested on: Mycobacterium tuberculosis; assay: Antimycobacterial activity against Mycobacterium tuberculosis H37Rv ATCC 27294 assessed as growth inhibition at 1 uM after 6 days by luciferase reporter gene assay relative to control; assay type: functional; conditions: H37Rv ATCC 27294, 144 h, read-out: GI; procedure, shortened: as §2

Compound	inhibition of growth at 0.1 µM [3]	inhibition of growth at 10 µM [11]	inhibition of growth at 1 µM [17]	also measured
O=Cc1ccc(OCOc2ccc(C=O)cc2)cc1	< 10%	85%	30%	Selectivity Index [1]: >60; viability at 24 h, 180 µM [2]: 78.6%; MIC50 [4]: > 10 µM; MIC50 [5]: 3 µM (≈ 0.769 µg/mL); MIC50 [6]: > 10 µM; percent inhibition of intracellular bacterial growth at 1 µM [7]: 35.2%; intracellular bacterial growth inhibition at 0.1 µM [8]: 1.6%; Activity (Salmonella typhimurium [9]): > 10 µM; MCC at 4 h [10]: > 10 µM; Activity (Salmonella typhimurium [12]): > 10 µM; Activity (Salmonella typhimurium [13]): > 10 µM; MIC50 (Mycobacterium ulcerans): > 10 µM; viability at 24 h, 60 µM [14]: 96.8%; intracellular bacterial growth inhibition at 10 µM [15]: 41.3%; viability at 24 h, 120 µM [16]: 91.6%
O=C(O)c1ccc(OCCCCCOc2ccc(C(=O)O)cc2)cc1	< 10%	27%	30%	
O=C(O)c1ccc(OCCCCCCCOc2ccc(C(=O)O)cc2)cc1	< 10%	38%	14%	
O=Cc1ccc(OCC(O)COc2ccc(C=O)cc2)cc1	< 10%	60%	< 10%	
O=C(O)c1ccc(OCCCCCCCCCCCCOc2ccc(C(=O)O)cc2)cc1	< 10%	< 10%	< 10%	
c1ccc(OCCCCCCCCCCCCOc2ccccc2)cc1	< 10%	< 10%	< 10%	
O=C(O)c1ccc(OCCOc2ccc(C(=O)O)cc2)cc1	< 10%	38%	< 10%	
O=C(O)c1ccc(OCOc2ccc(C(=O)O)cc2)cc1	< 10%	40%	< 10%	
O=C(O)c1ccc(OCCCCCCCCCCOc2ccc(C(=O)O)cc2)cc1	< 10%	40%	< 10%	
O=Cc1cccc(OCCCCCCCCCCCCOc2cccc(C=O)c2)c1	< 10%	< 10%	< 10%	
O=C(O)c1ccc(OCCCCCCCCOc2ccc(C(=O)O)cc2)cc1	< 10%	29%	29%	
O=C(O)c1ccc(OCCCCCCCCCCCOc2ccc(C(=O)O)cc2)cc1	< 10%	15%	< 10%	
CCCCCCCCCCCCOc1ccc(C=O)cc1	< 10%	< 10%	< 10%	
O=C(O)c1ccc(OCCCCCCOc2ccc(C(=O)O)cc2)cc1	< 10%	39%	26%	
O=Cc1ccc(OCCCCCCCCCCCCCCOc2ccc(C=O)cc2)cc1	30%	98%	57%	
NNC(=O)c1ccncc1 [ISONIAZID]	98%	100%	100%	MIC50 [4]: < 0.1 µM; MIC50 [5]: < 0.1 µM; MIC50 [6]: < 0.1 µM; percent inhibition of intracellular bacterial growth at 1 µM [7]: 82.3%; intracellular bacterial growth inhibition at 0.1 µM [8]: 37%; MIC50 (Mycobacterium ulcerans): 0.39 µM (≈ 0.0535 µg/mL); intracellular bacterial growth inhibition at 10 µM [15]: 97.7%
O=Cc1ccc(OCCOCCOc2ccc(C=O)cc2)cc1	< 10%	70%	12%	
O=C(O)c1ccc(OCCCOc2ccc(C(=O)O)cc2)cc1	< 10%	< 10%	< 10%	
O=Cc1cccc(OCCCCCOc2cccc(C=O)c2)c1	< 10%	97%	< 10%	
O=C(O)c1ccc(OCCCCOc2ccc(C(=O)O)cc2)cc1	< 10%	27%	26%	
O=[N+]([O-])c1ccc(OCCCCCCCCCCCCOc2ccc([N+](=O)[O-])cc2)cc1	< 10%	91%	< 10%	
O=Cc1ccccc1OCCCCCOc1ccccc1C=O	< 10%	39%	15%	
O=C(O)c1ccc(OCCCCCCCCCOc2ccc(C(=O)O)cc2)cc1	< 10%	17%	17%	
